Measurements reported in publication PMC2680181 (Journal of medicinal chemistry, 2009).

biological target: T1, human MIF binding to its receptor, CD74 (Homo sapiens, UniProt P14174); experiment: MIF-CD74 binding assay; conditions: NA = measured, but not active
T1 sequence (P14174 2-115 limits assumed): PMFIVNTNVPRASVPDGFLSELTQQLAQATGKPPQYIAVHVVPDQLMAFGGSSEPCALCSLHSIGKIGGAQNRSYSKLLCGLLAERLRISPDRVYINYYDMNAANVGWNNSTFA

SMILES | IC50 (µM) MIF-CD74 binding assay
O=C(O)c1cc(-n2cnnc2)ccc1Cl [Compound 16] | very weak MIF-CD74 antagonists
O=C(O)c1cc(-n2cnnn2)ccc1O [Compound 15] | very weak MIF-CD74 antagonists
O=c1oc2c(O)c(O)ccc2cc1-c1nc2ccccc2s1 [Compound 11] | inactive

Now from value to molecule:

IC50 (µM) MIF-CD74 binding assay | SMILES
inactive | CC(=O)Nc1cccc2ccc(-c3cnc4ccccc4c3)nc12 [Compound 28]
inactive | O=c1c2ccc(F)cc2sn1-c1ccc(Cl)cc1 [Compound 32]

biological target: T2, MIF tautomerase activity (rhMIF) (Homo sapiens, UniProt P14174); experiment: 4-HPP tautomerase assay; type: biochemical; conditions: max inhibition printed in place of IC50
T2 sequence (P14174 2-115 limits assumed): T1 sequence (P14174 2-115 limits assumed)
Summary of the method: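 Recombinant human MIF (purified) was pre-incubated with test compound. 4-HPP was dissolved in 50 mM ammonium acetate, pH 6.0, equilibrated to room temperature and stored at 4 °C. At 25 °C, 4-HPP was added to a cuvette of 0.435 M boric acid, pH 6.2, plus the enzyme–compound mix. A305 increase was read over 30–90 s, in triplicate. Compounds spanned a 5000-fold concentration range.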

SMILES | maximal inhibition in 4-HPP tautomerase assay
Oc1ccc2c(c1)oc1ccccc12 [Compound 29] | max 38%
O=C(O)c1cccc(-c2cc[nH]n2)c1 [Compound 33] | max 30%
Oc1ccc(/C=C/c2ccc3cccc(O)c3n2)cc1 [Compound 26] | max 40%

same assay, conditions: substrate 4-HPP; NA = measured, but not active

SMILES | IC50 (µM) 4-HPP tautomerase assay
Oc1c(C(Nc2cccc(F)c2)c2ccccn2)ccc2cccnc12 (stereo not drawn) [Compound 18] | weak tautomerase inhibitors
COC(=O)C[C@H]1CC(c2ccc(O)cc2)=NO1 (racemic) [Compound 9, (S,R)-3-(4-hydroxyphenyl)-4,5-dihydro-5-isoxazole acetic acid methyl ester, reference compound] | inactive
CC(=O)Oc1ccc2nc(-c3cc4ccccc4o3)oc(=O)c2c1 [Compound 17] | weak tautomerase inhibitors
Oc1ccc(/C=C/c2ccc3cccc(O)c3n2)cc1 [Compound 26] | weak tautomerase inhibitors

biological target: T2, MIF tautomerase activity (rhMIF); experiment: Michaelis-Menten analysis of MIF tautomerase with 4-HPP as substrate; type: biochemical; conditions: Lineweaver-Burk plots, Vmax unchanged

SMILES | mode of tautomerase inhibition
O=C(c1cc2ccccc2o1)N1CCc2ccccc21 [Compound 23] | competitive inhibition
Cc1ccc2oc(=O)n(Cc3ccccc3)c2c1 [Compound 24] | competitive inhibition

tested on: MIF tautomerase; experiment: not given; conditions: covalent inhibitor; cited from earlier work

SMILES | tautomerase inhibitor potency
CC(=O)N=C1C=CC(=O)C=C1 [NAPQI, N-acetyl-p-benzoquinone] | 40 µM
